PAD4 FP inh – blocks human protein arginine deiminase 4. Q9UM07. recombinant PAD4, RCA probe fluorescence polarization. inhibition, % at 6.36 µM. 0.41% of 330,000 active;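 active = percent inhibition above a cutoff equal to the mean of all tested compounds plus 3 SD, cut at about 15% in these data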;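 also: 0% = PAD4 with RCA probe and DMSO and 100% = probe without PAD4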
CTSL1 counter – blocks F. hepatica cathepsin L1 in PFM18AAP counter-screen. recombinant F. hepatica cathepsin L1, Z-Leu-Arg-MCA fluorescence. inhibition, % at 5.96 µM. 0.49% of 300,000 active. AID 1906;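 active = inhibition above the mean of all tested compounds plus 3 SD, set per screening campaign, cut at about 17% in these data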;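 also: 0% = plate median of test compound wells and 100% = 1 µM Z-Phe-Ala-diazomethylketone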
PP5 primary – PP5 (human) phosphatase inhibition; P53041; purified PP5c, OMFP substrate fluorescence; inhibition, % at 6.7 µM; 0.18% of 320,000 active; AID 1987;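 active = inhibition above the campaign's mean inhibition across all tested compounds plus 3 SD, cut at about 9.5% in these data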;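 also: 0% = DMSO only and 100% = 100 µM cantharidin control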
Apaf-1 inh – blocks human Apaf-1 apoptosome activity. inhibition, % at 20 µM. reconstituted apoptosome caspase-3 activity, DEVD-Rh110 fluorescence. O14727. 0.71% of 330,000 active; active = inhibition of at least 40% at 20 µM;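 also: plate controls were DMSO wells for no effect and DEVD-CHO caspase inhibitor wells for full effect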
Target sequence (O14727 whole entry, looked up): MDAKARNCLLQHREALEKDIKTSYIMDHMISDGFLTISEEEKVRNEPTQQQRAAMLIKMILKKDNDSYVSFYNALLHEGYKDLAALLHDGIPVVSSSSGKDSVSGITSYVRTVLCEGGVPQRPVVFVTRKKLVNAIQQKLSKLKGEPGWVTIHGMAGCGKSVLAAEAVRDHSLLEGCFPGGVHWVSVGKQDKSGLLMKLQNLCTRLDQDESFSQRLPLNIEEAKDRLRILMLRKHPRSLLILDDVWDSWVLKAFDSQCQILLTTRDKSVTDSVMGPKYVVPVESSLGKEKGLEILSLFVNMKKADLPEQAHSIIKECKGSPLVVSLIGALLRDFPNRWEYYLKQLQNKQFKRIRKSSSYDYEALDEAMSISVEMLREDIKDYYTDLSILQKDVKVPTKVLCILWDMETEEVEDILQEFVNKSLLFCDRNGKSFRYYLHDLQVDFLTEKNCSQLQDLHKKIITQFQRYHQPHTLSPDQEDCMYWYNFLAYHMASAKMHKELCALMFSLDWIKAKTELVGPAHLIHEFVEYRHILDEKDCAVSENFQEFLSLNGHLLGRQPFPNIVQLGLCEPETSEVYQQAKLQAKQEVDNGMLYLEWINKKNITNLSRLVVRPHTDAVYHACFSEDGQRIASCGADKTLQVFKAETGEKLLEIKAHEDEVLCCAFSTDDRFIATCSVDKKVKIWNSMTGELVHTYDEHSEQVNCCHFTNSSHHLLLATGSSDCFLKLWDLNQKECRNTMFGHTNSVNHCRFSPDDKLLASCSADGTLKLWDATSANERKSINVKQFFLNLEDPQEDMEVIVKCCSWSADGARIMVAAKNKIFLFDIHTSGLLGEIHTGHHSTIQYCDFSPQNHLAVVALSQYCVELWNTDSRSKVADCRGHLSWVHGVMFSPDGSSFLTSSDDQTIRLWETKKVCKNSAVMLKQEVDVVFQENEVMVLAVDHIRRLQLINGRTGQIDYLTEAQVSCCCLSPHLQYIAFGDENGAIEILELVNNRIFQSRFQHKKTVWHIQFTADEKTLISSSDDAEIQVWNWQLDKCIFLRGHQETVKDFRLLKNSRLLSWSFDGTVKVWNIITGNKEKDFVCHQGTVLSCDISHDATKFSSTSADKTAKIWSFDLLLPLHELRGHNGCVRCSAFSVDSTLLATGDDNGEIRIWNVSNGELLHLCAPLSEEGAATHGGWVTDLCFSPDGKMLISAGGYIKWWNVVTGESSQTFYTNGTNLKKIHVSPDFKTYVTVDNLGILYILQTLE
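System: Apoptosome proteins | Medium: Hepes pH 7.5 with detergent and BSA | Also added: Cytochrome c trigger plus (Z-DEVD)2-Rh110 caspase-3 substrate | Incubation: 30 min compound preincubation, 50 min activation, room temperature | Detection: Rhodamine 110 fluorescence at Ex 480/Em 540 nm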
UCH37 inh – inhibitors of human deubiquitinating enzyme UCH37 | purified proteasome/UCH37, Ub-AMC cleavage fluorescence | 0.33% of 330,000 active | inhibition, % (concentration not given with the values);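 active = mean inhibition over replicate wells above about 20%, limit read from the data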;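 also: 0% = compound-free wells with enzyme and 100% = wells lacking proteasome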
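Material: Human UCH37 enzyme supplied as purified proteasome complex | Schedule: 30 min preincubation with enzyme, 25 min cleavage at room temperature | Detection: AMC fluorescence 355/460 nm | Measure: % inhibition of Ub-AMC cleavage fluorescence | Controls: Wells without proteasome as full block, compound-free enzyme plus substrate as uninhibited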
GSTO1 inh – counter-screen for RBBP9 inhibitors: inhibitors of human GSTO1 | 1.1% of 300,000 active | inhibition, % at 5.96 µM | recombinant GSTO1, activity-based probe fluorescence polarization | AID 1974;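 active = inhibition above the campaign mean inhibition plus 3 SD, cut at about 35% in these data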;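 also: 0% = GSTO1-1 with DMSO and 100% = wells lacking GSTO1-1 enzyme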
* hit, by the source's call. Compounds with a hit are over-represented: about 2% of the library has one in this group of screens.

How did CC(=O)c1cccc2c(O)c(C3=Nc4ccccc4C3=O)[nH]c12 do in these assays?
PAD4 FP inh: -9; CTSL1 counter: -4; PP5 primary: -2; Apaf-1 inh: 14; UCH37 inh: 28*; GSTO1 inh: 34

What do the screens show for `Cn1c(=O)c2sccc2n(CC(=O)NCCC2=CCCCC2)c1=O`?
PAD4 FP inh: -3; CTSL1 counter: 0; PP5 primary: -1; Apaf-1 inh: -2; GSTO1 inh: 2

How did COC(=O)C1=C(C(=O)OC)[C@@H]2N(C)c3ccc(OC)cc3[C@@]23C[C@@H](C(=O)OC)N(C(=O)c2cccs2)C3=N1 do in these assays?
PAD4 FP inh: 6; CTSL1 counter: -2; PP5 primary: -1; Apaf-1 inh: -5; UCH37 inh: 42*; GSTO1 inh: -9

Results for COc1cccc(C(=O)NNC2OC(CO)C(O)C2O)c1 (configuration not stated) ?
PAD4 FP inh: -5; CTSL1 counter: 19*; PP5 primary: 2; Apaf-1 inh: -3; UCH37 inh: 2; GSTO1 inh: 3

How did CCC1(CC)NC(=O)NC1=O do in these assays?
PAD4 FP inh: -2; CTSL1 counter: -1; PP5 primary: 0; Apaf-1 inh: -5; UCH37 inh: 32*; GSTO1 inh: 8

How did Cc1ccc(N(CC(=O)N2CCN(C3CCCCC3)CC2)S(=O)(=O)c2cccnc2)cc1 do in these assays?
PAD4 FP inh: -1; CTSL1 counter: 18*; PP5 primary: 1; Apaf-1 inh: -4; UCH37 inh: 7; GSTO1 inh: 4

How did CN(C)c1ccc(C(CNC(=O)c2ccccc2F)c2c[nH]c3ccccc23)cc1 (configuration not stated) do in these assays?
PAD4 FP inh: 0; CTSL1 counter: -2; PP5 primary: 5; Apaf-1 inh: 22; UCH37 inh: 26*; GSTO1 inh: -7

Results for CCN1C(Nc2ccccc2)=NC[C@@H]1Cc1ccccc1 ?
PAD4 FP inh: -1; CTSL1 counter: 2; PP5 primary: 0; Apaf-1 inh: -3; UCH37 inh: 1; GSTO1 inh: -2

How did O=C(COc1ccc(C=NNC(=O)c2ccc(O)cc2)cc1)Nc1ccc([N+](=O)[O-])cc1 do in these assays?
UCH37 inh: 3

Results for COc1cccc(OCc2cc(C=NNC(=O)c3nc(Cl)c(Cl)c(N)c3Cl)ccc2OC)c1 ?
UCH37 inh: -82

Results for CCOc1ccc(/C=C2\SC(=S)NC2=O)cc1OC ?
PAD4 FP inh: -7; CTSL1 counter: 4; PP5 primary: -1; Apaf-1 inh: -1; UCH37 inh: 12; GSTO1 inh: -8

Results for CC(=O)c1cccc(OCc2cc(C(=O)NCCC3=CCCCC3)no2)c1 ?
PAD4 FP inh: -4; CTSL1 counter: 4; PP5 primary: 1; Apaf-1 inh: 13; UCH37 inh: 22*; GSTO1 inh: 3

What do the screens show for `Cc1ccc(CC(=S)N2CCOCC2)cc1`?
PAD4 FP inh: -5; CTSL1 counter: -3; PP5 primary: 2; Apaf-1 inh: -12; UCH37 inh: -1; GSTO1 inh: 37*

What do the screens show for `CC(C)(CNC(=O)COc1ccccc1Cc1ccccc1)N1CCOCC1`?
PAD4 FP inh: 0; CTSL1 counter: -3; PP5 primary: -1; Apaf-1 inh: 14; UCH37 inh: 2; GSTO1 inh: 0

Results for O=C(NC1CCCC1)C(c1ccc(Cl)cc1)N(Cc1ccc(F)cc1)C(=O)CCl (configuration not stated) ?
PAD4 FP inh: 1; CTSL1 counter: 36*; PP5 primary: 2; Apaf-1 inh: 4; UCH37 inh: 2; GSTO1 inh: 13

Results for CC(=O)c1c(C)oc2ccc(N(C(C)=O)S(=O)(=O)c3ccc(Cl)c([N+](=O)[O-])c3)cc12 ?
PAD4 FP inh: 5; CTSL1 counter: 0; PP5 primary: 3; Apaf-1 inh: 18; UCH37 inh: 5; GSTO1 inh: 22

What do the screens show for `Clc1ccc(Oc2nc3ccccc3n3cccc23)cc1`?
PAD4 FP inh: -2; CTSL1 counter: 26*; PP5 primary: 1; Apaf-1 inh: 7; UCH37 inh: -2; GSTO1 inh: 3

What do the screens show for `N#Cc1c(N)sc(=S)c2c1CCN(Cc1ccccc1)C2`?
PAD4 FP inh: 54*; CTSL1 counter: 109*; PP5 primary: 2; Apaf-1 inh: 96*; GSTO1 inh: 51*

How did N/C(=N\OS(=O)(=O)c1ccc(Cl)cc1)c1ccncc1 do in these assays?
PAD4 FP inh: -1; CTSL1 counter: 24*; PP5 primary: -1; Apaf-1 inh: -14; UCH37 inh: 3; GSTO1 inh: 1

Results for Oc1ccc(-c2cn3ccccc3n2)cc1 ?
PAD4 FP inh: -5; CTSL1 counter: -2; PP5 primary: 0; Apaf-1 inh: -19; UCH37 inh: -66; GSTO1 inh: -3

What do the screens show for `CCCCN1C(=N)N([C@@H](C)CN2CCC[C@H]2CN2C(N)=NC[C@H]2CC(C)C)C[C@H]1[C@H](C)CC`?
PAD4 FP inh: 0; Apaf-1 inh: 5; UCH37 inh: -2

How did O=C(NN=Cc1cccnc1)c1cc(-c2ccccc2)nc2ccccc12 do in these assays?
UCH37 inh: 2

How did CC1=NN(S(=O)(=O)c2ccc(Cl)cc2Cl)C(=O)c2ccccc2O1 do in these assays?
PAD4 FP inh: 4; CTSL1 counter: 56*; PP5 primary: -2; Apaf-1 inh: 7; UCH37 inh: 2; GSTO1 inh: -2

What do the screens show for `FC(F)(F)c1ccc2c(c1)NCC1CCCN21` (configuration not stated)?
PAD4 FP inh: 0; CTSL1 counter: 22*; PP5 primary: 5; Apaf-1 inh: 20; UCH37 inh: -8; GSTO1 inh: 26

Results for O=C(CSc1nc2ccccc2o1)Nc1nncs1 ?
PAD4 FP inh: -5; CTSL1 counter: 3; PP5 primary: -1; Apaf-1 inh: 5; UCH37 inh: 1; GSTO1 inh: 24

What do the screens show for `Cn1c(SCC(=O)CC(=O)Nc2ccccc2)nnc1-c1ccc(O)cc1`?
PAD4 FP inh: -2; CTSL1 counter: 27*; PP5 primary: 1; Apaf-1 inh: -23; UCH37 inh: 0; GSTO1 inh: -1

What do the screens show for `Cc1ccc(NC(=O)C2C3CCC(O3)C2C(=O)O)cc1C` (configuration not stated)?
PAD4 FP inh: 2; CTSL1 counter: 0; PP5 primary: 83*; Apaf-1 inh: -10; UCH37 inh: -2; GSTO1 inh: -3

Assay outcomes: PubChem, several laboratories
